This note sets out measurements from ChEMBL document CHEMBL4431326, “Tumor Targeting with Novel 6-Substituted Pyrrolo [2,3-d] Pyrimidine Antifolates with Heteroatom Bridge Substitutions via Cellular Uptake by Folate Receptor α and the Proton-Coupled Folate Transporter and Inhibition of de Novo Purine Nucleotide Biosynthesis” (J Med Chem, 2016).

For data set [1], the system named is IGROV-1. As to the kind of experiment: Antitumor activity against human IGROV1 cells xenografted into folate-deficient diet fed SCID mouse assessed as tumor growth at 96 mg/kg, iv administered […] post 2 days of tumor implantation measured on day 20 relative to control. Type of data set: functional. Summed up:
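Female NCR SCID mice, 11 weeks, ~20 g, on folate-deficient or standard diet from 14 days pre-implant; bilateral s.c. IGROV1 fragments (30–60 mg); 5 mice/group; tail-vein dosing from day 2 (Q3d schedules) in 5% ethanol, 1% Tween-80, 0.5% NaHCO3, water, pH 6.5; caliper mass (a×b²)/2; T/C and T−C delay.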
A general note: In xenograft studies the graft and the host belong to different species.

In data set [2] the test system is IGROV-1. Nature of the data set: Antiproliferative activity against human IGROV1 cells expressing human FR-alpha/PCFT assessed as reduction in cell viability measured after 96 hrs in presence of folic acid by Cell-Titer Blue fluorescence analysis. Conditions: IGROV-1, 96 h. It counts as functional, cell-based.
Data set [3] can be described thus: Toxicity in folate-deficient diet fed SCID mouse xenografted with human IGROV1 cells assessed as body weight loss at 28 mg/kg, iv administered […] post 2 days of tumor implantation measured after 48 hrs of last dosage. Type of data set: organism-based. To be noted: in vivo. Summed up:
(§1)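 Female NCR SCID mice (11 weeks old, ~20 g) are fed a folate-deficient diet from 14 days before implant. IGROV1 fragments (30–60 mg) are trocar-implanted subcutaneously in both flanks, and mice are randomised at 5/group. Tail-vein dosing starts on day 2: 28 mg/kg/inj Q3dx5, or 96 or 150 mg/kg/inj Q3dx4. Vehicle is 5% ethanol, 1% Tween-80, 0.5% NaHCO3 in water at pH 6.5. Caliper tumor mass is (a×b²)/2, T/C is taken when controls reach 700–1200 mg, and weights are recorded daily.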

For data set [4], the system named is IGROV-1. As to the kind of experiment: Antitumor activity against human IGROV1 cells xenografted into folate-deficient diet fed SCID mouse assessed as tumor growth at 28 mg/kg, iv administered […] post 2 days of tumor implantation measured on day 20 relative to control. Type of data set: functional. Summed up:
as §1

In data set [5] the test system is IGROV-1. As to the kind of experiment: Antitumor activity against human IGROV1 cells xenografted into folate-deficient diet fed SCID mouse assessed as tumor cell kill at 28 mg/kg, iv administered […] post 2 days of tumor implantation measured on day 20. Type of data set: functional. The method, boiled down: as §1
Data set [6] deals with IGROV-1. As to the kind of experiment: Antitumor activity against human IGROV1 cells xenografted into folate-deficient diet fed SCID mouse assessed as tumor growth delay at 96 mg/kg, iv administered […] post 2 days of tumor implantation. It counts as functional.
The test system of data set [7] is IGROV-1. As to the kind of experiment: Antitumor activity against human IGROV1 cells xenografted into folate-deficient diet fed SCID mouse assessed as tumor cell kill at 96 mg/kg, iv administered […] post 2 days of tumor implantation measured on day 20. It counts as functional.
Data set [8] can be described thus: Toxicity in standard diet fed SCID mouse xenografted with human IGROV1 cells assessed as body weight loss at 28 mg/kg, iv administered […] post 2 days of tumor implantation measured during compound treatment. Type of data set: organism-based. Conditions: in vivo, 48 h. Summed up: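 Standard-diet female NCR SCID mice bearing bilateral s.c. IGROV1 fragments; i.v. tail-vein dosing from day 2 post-implant, Q3dx5, vehicle 5% ethanol/1% Tween-80/0.5% NaHCO3 in water, pH 6.5; mice weighed and assessed daily during and after treatment; weight loss recorded as nadir.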

Data set [9] is described as follows: Toxicity in folate-deficient diet fed SCID mouse xenografted with human IGROV1 cells assessed as body weight loss at 28 mg/kg, iv administered […] post 2 days of tumor implantation measured during compound treatment. Type of data set: organism-based. Conditions: in vivo, 48 h. Summed up:
as §1

Data set [10] relates to IGROV-1. As to the kind of experiment: Antiproliferative activity against human IGROV1 cells expressing human FR-alpha/PCFT assessed as reduction in cell viability measured after 96 hrs by Cell-Titer Blue fluorescence analysis. It counts as functional, cell-based. Conditions: IGROV-1, 96 h.
A short description of data set [11]: Toxicity in folate-deficient diet fed SCID mouse xenografted with human IGROV1 cells assessed as body weight loss at 96 and 150 mg/kg, iv administered […] post 2 days of tumor implantation measured after 48 hrs of last dosage. Type of data set: organism-based. Conditions: in vivo. Summed up: as §1

In the case of `Nc1nc2[nH]c(CCCc3ccc(C(=O)N[C@@H](CCC(=O)O)C(=O)O)s3)cc2c(=O)[nH]1`, the T/C is 29% in the data set with IGROV-1 [1] and 35% with IGROV-1 [4]. Further, the figures for the IC50 in the data set on IGROV-1 [2] and in the data set on IGROV-1 [10] were 0.213 µM and 0.00095 µM, respectively. For the same molecule, the Activity entry is recorded as “Non-Toxic” in data set [3], “Non-Toxic” in [8], 15% in data set [9] and “Non-Toxic” in [11]. The LCK in the data set on IGROV-1 [5] and in the data set with IGROV-1 [7] was 1.4 in each case. The Time in the data set on IGROV-1 [6] is 9 days.

As usually defined, the T/C is the ratio of treated to control. Usually IC50 stands for the concentration needed to halve the response being measured.
